# Measured values collected from several papers.
# Compare with care: the assays were run in different laboratories.
# Target: Activin receptor type-1 (ACVR1, Homo sapiens, UniProt Q04771)
# One construct used (Q04771 21-509): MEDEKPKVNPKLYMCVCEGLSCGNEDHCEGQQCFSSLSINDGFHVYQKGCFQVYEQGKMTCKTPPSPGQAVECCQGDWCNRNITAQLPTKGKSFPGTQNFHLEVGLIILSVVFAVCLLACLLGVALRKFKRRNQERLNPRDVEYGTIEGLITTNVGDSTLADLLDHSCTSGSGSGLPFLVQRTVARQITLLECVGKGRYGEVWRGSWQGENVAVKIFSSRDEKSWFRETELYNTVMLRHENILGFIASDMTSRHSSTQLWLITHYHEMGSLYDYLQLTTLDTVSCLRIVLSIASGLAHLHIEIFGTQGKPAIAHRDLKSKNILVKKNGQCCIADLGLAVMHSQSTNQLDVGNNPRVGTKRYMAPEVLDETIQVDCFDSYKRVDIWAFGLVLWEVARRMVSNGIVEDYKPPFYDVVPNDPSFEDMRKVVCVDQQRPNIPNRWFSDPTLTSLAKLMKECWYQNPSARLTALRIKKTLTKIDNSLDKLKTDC
SMILES,read-out,method,concentration,remaining binding [%]
C[C@@]1(Cc2ccc(C#N)cc2)C(=O)N(c2cc(Cl)cc(Cl)c2)c2ncc(C(=O)NC3(c4nc(C5CCC5)no4)CC3)n21,cell-free assay,competition with immobilised ligand,1 µM,89
CCN1CCN(Cc2ccc(C(=O)Nc3ccc(C)c(Oc4ccc5c(c4)CC(=O)N5)c3)cc2C(F)(F)F)CC1,binding,competition with immobilised ligand,1 µM,100
COCCOc1nc(-c2ccc(Cl)nc2)nc2c1CN(C(=O)c1ncn3ccccc13)CC2,cell-free assay,competition with immobilised ligand,0.1 µM,100
C[C@H]1CCN(c2nccc(-c3cnn4ncccc34)n2)C1,binding,,1 µM,100
COc1cnc(Nc2cccc(S(N)(=O)=O)c2)nc1N1CCN(c2ccccc2)C(=O)C1,binding,competition with immobilised ligand,1 µM,100
O=C1CCc2cc(Nc3cc(OC4CCOCC4)c([N+](=O)[O-])cc3Cl)ccc2N1,cell-free assay,competition with immobilised ligand,1 µM,100
O=C(NCCCN1CCOCC1)c1ccc(Nc2ncc(Cl)c(-c3ccc(Cl)s3)n2)cc1,binding,competition with immobilised ligand,1 µM,78
O=C(NCC1CCOCC1)c1n[nH]cc1NC(=O)c1c(F)cccc1F,binding,competition with immobilised ligand,1 µM,96
C=CC(=O)N1CCC(C(=O)NCC(=O)N2CCN(c3nc(-c4cnc(N)nc4C(F)F)nc(N4CCOCC4)n3)CC2)CC1,binding,competition with immobilised ligand,1 µM,100
c1cncc(-c2cccc(Nc3nccc(NC4CCCCC4)n3)c2)c1,binding,competition with immobilised ligand,10 µM,15
CN(C)c1nccc(-c2cnc3ncccn23)n1,binding,,1 µM,88
O=C(NCCCN1CCOCC1)c1ccc(Nc2nccc(-c3cc4ccccc4s3)n2)cc1,binding,competition with immobilised ligand,1 µM,14
COc1ccc2c(O[C@@H]3C[C@H]4C(=O)N[C@]5(C(=O)O)CC5/C=C\CCCCC[C@H](NC(=O)OC5CCCC5)C(=O)N4C3)cc(-c3csc(NC(=O)C(C)C)n3)nc2c1C (stereo partly drawn),cell-free assay,competition with immobilised ligand,1 µM,100
CN(CCCC(F)(F)F)c1nccc(-c2cnn3ncccc23)n1,binding,,1 µM,77
CSc1cccnc1N1CCN(Cc2nc3ccccc3[nH]2)CC1,cell-free assay,competition with immobilised ligand,1 µM,100
CN(C)c1nccc(-c2cnn3ncccc23)n1,binding,,1 µM,90
COc1ccc2c(c1)O[C@@H](c1ccc(OC)c(OC)c1)C[C@H]2NC(=O)C1(c2ccc3c(c2)OC(F)(F)O3)CC1,cell-free assay,competition with immobilised ligand,1 µM,100
c1cnn2ncc(-c3ccnc(N4CCC45COC5)n3)c2c1,binding,,1 µM,64
C[C@@H](c1ccc(-n2cnc3c(N)ncnc32)cc1)N1CCc2nn(C)c(Cc3ccccc3)c2C1=O,binding,competition with immobilised ligand,0.1 µM,85
COc1ccnn2ncc(-c3ccnc(N(C)C)n3)c12,binding,,1 µM,80
O=C(c1ccc(Nc2ncc(Cl)c(-c3ccc(Cl)s3)n2)cc1)N1CCC(N2CCCC2)CC1,binding,competition with immobilised ligand,1 µM,41
